In PMC12849484 (Microbial Cell Factories, 2025):

Assays:
[1] = system: D-lactate-pyruvate pathway in Synechocystis sp. PCC 6803 cells; experiment: LC-MS quantification of intracellular pyruvate and surrounding metabolites; type: cell-based; details: 10 µM, normalized to WT
How it was run: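 Cells were exposed to test conjugate at final 10 µM, with untreated wild-type and Δddh strain as comparators, and sampled at 24 and 48 h. For each sample, 8 mL culture was membrane-filtered (0.2 µm) and extracted; the aqueous phase was dried and analysed by LC-MS against 1–100 µg/mL standards. Values were normalized to untreated wild-type; ≥3 replicates; ANOVA.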

[2] = system: Synechocystis sp. PCC 6803; experiment: Growth curves; type: cell-based; details: OD730 over 72 h, triplicates
How it was run: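 Synechocystis subcultures in BG11 (10 mL, starting OD730 0.2) were pre-incubated 23 h, then given test conjugate from a 1 mM water stock to final 2, 4, 6, 8 or 10 µM. Controls were untreated cells and 10 µM non-specific CPP-PNA. Hour 0 was 1 h after addition. OD730 was followed over time; triplicates, mean ± SD.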

## TTCATGACGA [CPP-Syn6803ddh]
[1]; 24 h, N = 3
  D-lactate level at 24 h: consistently low
  change in acetyl-CoA concentration: minimal or no changes
  change in malate concentration: minimal or no changes
  change in phosphoenolpyruvate (PEP) concentration: minimal or no changes
  increase in pyruvate compared to untreated wild-type: 2.5 fold
[1]; 48 h post-treatment, at least three replicates
  increase in D-lactate accumulation compared to wild-type: 3 fold

## CTCATAGATC [CPP-ncPNA]
[2]
  growth inhibition at 10 µM: no growth inhibition
